According to ChEMBL document CHEMBL1949645, “In vitro and in vivo antifilarial activity evaluation of 3,6-epoxy [1,5]dioxocines: a new class of antifilarial agents” (Bioorg Med Chem Lett, 2012):
≈ marks a conversion by molar mass, not a printed value.

Assays:
[1] = test system: Brugia malayi; assay: Antifilarial activity against microfilariae Brugia malayi by motility assay; type: functional, organism-based; details: for IC50: Brugia malayi
How it was run: (§1)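 Brugia malayi (sub-periodic strain), female adult worms or microfilariae, scored by motility following the Murthy and Chatterjee method. Compounds and reference DEC dissolved in DMSO, final DMSO below 0.1% in incubation medium; DMSO-only controls. LC100 is the concentration giving 100% loss of motility (parasite death); IC50 is the concentration giving 50% motility inhibition.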

[2] = test system: Brugia malayi; assay: Antifilarial activity against adult Brugia malayi by motility assay; type: functional, organism-based; details: for IC50: Brugia malayi; how it was run: as §1
[3] = test system: Brugia malayi; assay: Growth inhibition of adult Brugia malayi by MTT assay; type: functional
How it was run: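 Adult female B. malayi worms were exposed in vitro to agents dissolved in DMSO, keeping final DMSO below 0.1%. Controls received DMSO alone. Results are given as mean % inhibition of MTT reduction.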

[4] = test system: Brugia malayi; assay: Antifilarial activity against 5 to 7 months old Brugia malayi infected in Mastomys coucha assessed as sterilized female worm at 50 mg/kg, sc administered 7 to 8 days post-adult worm transplantation for 5 days measured on day 91 (reference value: 19.62%); type: functional; details: route subcutaneous
How it was run: (§2)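 Mastomys coucha harbouring B. malayi were dosed at 200 or 50 mg/kg, with vehicle-treated animals as controls. Male, female and total adult worms recovered were counted and given as mean ± SD. Sterilized female worms were reported as count (%).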

[5] = test system: Brugia malayi; assay: Antifilarial activity against 5 to 7 months old Brugia malayi infected in Mastomys coucha assessed as reduction in worm burden at 50 mg/kg, sc administered 7 to 8 days post-adult worm transplantation for 5 days measured on day 91 relative to control; type: functional; design: scale not given: the % may be the effect or the level left; details: route subcutaneous; how it was run: as §2
[6] = test system: Brugia malayi; assay: Antifilarial activity against Brugia malayi infected in Meriones unguiculatus assessed as sterilized female worm at 25 mg/kg, sc administered 7 to 8 days post-adult worm transplantation for 5 days measured after 42 days; type: functional; details: route subcutaneous
How it was run: (§3)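 Dosing was s.c. once daily × 5 days: 200 mg/kg (n = 4) or 25 mg/kg (n = 6), with vehicle-treated controls (n = 4). Read-outs were peritoneal-cavity microfilaraemia status, worms recovered (mean ± SD, P vs control) and % sterilized female worms.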

[7] = test system: Brugia malayi; assay: Antifilarial activity against 5 to 7 months old Brugia malayi infected in Mastomys coucha assessed as sterilized female worm at 200 mg/kg, sc administered 7 to 8 days post-adult worm transplantation for 5 days measured on day 91 (reference value: 19.62%); type: functional; details: route subcutaneous; how it was run: as §2
[8] = test system: Brugia malayi; assay: Antifilarial activity against Brugia malayi infected in Meriones unguiculatus assessed as sterilized female worm at 200 mg/kg, sc administered 7 to 8 days post-adult worm transplantation for 5 days measured after 42 days; type: functional; details: route subcutaneous; how it was run: as §3
[9] = test system: Brugia malayi; assay: Antifilarial activity against 5 to 7 months old Brugia malayi infected in Mastomys coucha assessed as reduction in worm burden at 200 mg/kg, sc administered 7 to 8 days post-adult worm transplantation for 5 days measured on day 91 relative to control; type: functional; design: scale not given: the % may be the effect or the level left; details: route subcutaneous; how it was run: as §2

Compound	LC100 [1]	LC100 [2]	IC50 [2]	growth inhibition (GI) [3]	Activity [4]	Activity [5]	Activity [6]	Activity [7]	IC50 [1]	Activity [8]	Activity [9]
CCC(C)c1cc(/C=C/C(=O)c2ccc(C)cc2)cc2c1OCC1COC2O1 (racemic)	>10 µg/mL	10 µg/mL	0.5 µg/mL (≈ 1.32 µM)	–	–	–	–	–	–	–	–
O=C(/C=C/c1cc2c(c3ccccc13)OCC1COC2O1)c1ccccc1 (racemic)	>10 µg/mL	>10 µg/mL	–	34%	–	–	–	–	–	–	–
CCN(CC)C(=O)N1CCN(C)CC1.O=C(O)CC(O)(CC(=O)O)C(=O)O [DIETHYLCARBAMAZINE CITRATE]	–	–	–	–	20.59%	20.18%	11%	–	–	–	–
COc1ccc(C(=O)/C=C/c2cc(C)c3c(c2)C2OCC(CO3)O2)cc1 (racemic)	>10 µg/mL	10 µg/mL	3.5 µg/mL (≈ 9.93 µM)	22%	–	–	–	24.6%	3.9 µg/mL (≈ 11.1 µM)	24%	32.89%
Cc1ccc(C(=O)/C=C/c2cc3c(c4ccccc24)OCC2COC3O2)cc1 (racemic)	>10 µg/mL	>10 µg/mL	–	33%	–	–	–	–	–	–	–
O=C(/C=C/c1cc2c(c3ccccc13)OCC1COC2O1)c1ccc(Cl)cc1 (racemic)	>10 µg/mL	>10 µg/mL	–	41%	–	–	–	–	–	–	–
Cc1ccc(C(=O)/C=C/c2cc(C)c3c(c2)C2OCC(CO3)O2)cc1 (racemic)	5 µg/mL	1.25 µg/mL	0.4 µg/mL (≈ 1.19 µM)	22%	–	–	–	–	1.8 µg/mL (≈ 5.35 µM)	45%	–
Cc1cc(/C=C/C(=O)c2ccccc2)cc2c1OCC1COC2O1 (racemic)	2.5 µg/mL	1.25 µg/mL	1 µg/mL (≈ 3.1 µM)	15%	–	–	–	–	0.9 µg/mL (≈ 2.79 µM)	29%	–
Cc1cc(/C=C/C(=O)c2ccc(Cl)cc2)cc2c1OCC1COC2O1 (racemic)	2.5 µg/mL	1.25 µg/mL	0.6 µg/mL (≈ 1.68 µM)	39%	–	–	–	–	1.1 µg/mL (≈ 3.08 µM)	29%	–
CCC(C)c1cc(/C=C/C(=O)c2ccccc2)cc2c1OCC1COC2O1 (racemic)	5 µg/mL	2.5 µg/mL	0.9 µg/mL (≈ 2.47 µM)	–	–	–	–	–	0.9 µg/mL (≈ 2.47 µM)	27%	–
CCN(CC)C(=O)N1CCN(C)CC1 [DIETHYLCARBAMAZINE]	500 µg/mL	800 µg/mL	289 µg/mL (≈ 1450 µM)	64%	–	–	–	–	354 µg/mL (≈ 1780 µM)	–	–
CCC(C)c1cc(/C=C/C(=O)c2ccc(OC)cc2)cc2c1OCC1COC2O1 (racemic)	>10 µg/mL	>10 µg/mL	–	–	–	–	–	–	–	–	–
CCC(C)c1cc(/C=C/C(=O)c2ccc(Cl)cc2)cc2c1OCC1COC2O1 (racemic)	10 µg/mL	5 µg/mL	1.6 µg/mL (≈ 4.01 µM)	–	–	–	–	17.78%	3.5 µg/mL (≈ 8.77 µM)	63%	38.16%
COc1ccc(C(=O)/C=C/c2cc3c(c4ccccc24)OCC2COC3O2)cc1 (racemic)	>10 µg/mL	>10 µg/mL	–	35%	–	–	–	–	–	–	–
